Several values for one entry are separate records, joined by “and”; a condition that tells them apart may be missing. Equal values may be shown once. Read-outs that look alike come from different tables or passages of the source.
What was measured:
[1] = Spectroelectrochemical midpoint potential, ligand-free; assay type: physicochemical, Rhodnius prolixus; conditions: for ΔEm = Em(mutant)−Em(standard) / Em: ligand-free
[2] = Spectroelectrochemical midpoint potential of the NO complex; assay type: physicochemical, Rhodnius prolixus; conditions: for ΔpHΔ(Em,NO) = ΔEm,NO(pH7.5) − ΔEm,NO(pH5.5) / ΔEm,NO = Em(mutant)−Em(standard) / Em,NO: NO bound
Outline: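 Spectroelectrochemistry of ~0.05 mM E. coli-expressed protein in 0.1 M sodium phosphate or acetate at pH 5.5, 6.5 and 7.5, 27 ± 1 °C. SNAP supplied NO at a level fully complexing both oxidation states. Ag/AgCl reference ([…] mV vs SHE). Absorbance versus applied potential fit to Nernst equation; pH dependence and mutant−standard differences derived.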

[3] = Imidazole binding constant to Fe; set-up: species or system Rhodnius prolixus
[4] = ligand-free, cited from earlier work
[5] = NO bound, cited from earlier work
[6] = Histamine binding constant to Fe; set-up: species or system Rhodnius prolixus; conditions: pH 7.5
[7] = NO binding constant to Fe; set-up: species or system Rhodnius prolixus; conditions: pH 7.5
[8] = read-out: Kd for NO dissociation, Fe(III), cited from earlier work
NP1-E55Q = NP1-E55Q (Rhodnius prolixus, UniProt Q26239, E78Q); experiment: biochemical; assay type: binding
Sequence of NP1-E55Q (Q26239 24-207 E78Q): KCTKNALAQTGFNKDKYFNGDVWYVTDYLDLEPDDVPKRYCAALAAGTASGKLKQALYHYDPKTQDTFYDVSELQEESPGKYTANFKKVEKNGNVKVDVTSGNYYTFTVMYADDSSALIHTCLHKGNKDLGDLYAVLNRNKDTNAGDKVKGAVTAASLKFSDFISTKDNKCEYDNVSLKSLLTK

Compound	ΔEm = Em(mutant)−Em(standard) ([1]; pH 5.5)	Em ([1]; pH 5.5, 27 °C)	ΔEm = Em(mutant)−Em(standard) ([1]; pH 7.5)	Em ([1]; pH 7.5, 27 °C)	ΔpHΔ(Em,NO) = ΔEm,NO(pH7.5) − ΔEm,NO(pH5.5) [2]	ΔEm,NO = Em(mutant)−Em(standard) ([2]; pH 5.5)	Em,NO ([2]; pH 5.5, 27 °C)	ΔEm,NO = Em(mutant)−Em(standard) ([2]; pH 7.5)	Em,NO ([2]; pH 7.5, 27 °C)	ΔEm = Em(mutant)−Em(standard) ([1]; pH 6.5)	Em ([1]; pH 6.5, 27 °C)	ΔEm,NO = Em(mutant)−Em(standard) ([2]; pH 6.5)	Em,NO ([2]; pH 6.5, 27 °C)	further results
NP2-D1A,E124A: site-directed mutant of NP2-D1A, E124 replaced by Ala	125±4 mV	−193±4 mV vs. SHE	7±4 mV	−318±2 mV vs. SHE	−2±6 mV	4±5 mV	52±5 mV vs. SHE	2±3 mV	−18±3 mV vs. SHE					increase in imidazole binding constant ([3]; at both pH values (5.5 and 7.5)): 0.7 log units
NP2-D1A,K127A: site-directed mutant of NP2-D1A, K127 replaced by Ala	−9±5 mV	−327±5 mV vs. SHE	−54±4 mV	−379±2 mV vs. SHE	27±5 mV	−27±3 mV	21±2 mV vs. SHE		−20±4 mV vs. SHE	−2±6 mV	−329±3 mV vs. SHE	−4±2 mV	6±2 mV vs. SHE	midpoint potential more negative with respect to NP2-D1A ([1]; pH 7.5, absence of NO): 54 mV
NP2-D1A,D128A: site-directed mutant of NP2-D1A, D128 replaced by Ala	7±4 mV	−311±4 mV vs. SHE	−57±4 mV	−382±3 mV vs. SHE	38±4 mV	−16±4 mV	32±3 mV vs. SHE	22±2 mV	2±1 mV vs. SHE			−8±2 mV	2±1 mV vs. SHE	
NP2-D1A,D31A: site-directed mutant of NP2-D1A, D31 replaced by Ala	−55±6 mV	−373±6 mV vs. SHE	−41±4 mV	−366±3 mV vs. SHE	22±3 mV	−10±2 mV	38±2 mV vs. SHE	12±3 mV	−8±2 mV vs. SHE	−45±9 mV	−372±8 mV vs. SHE	−3±2 mV	7±2 mV vs. SHE	
NP2-D1A: D1A mutant of NP2 with M0 cleaved during expression, used as standard														decrease of NO-bound Em between pH 5.5 and 7.5 ([2]; NO complex): 68 mV; pH dependence of Em, negative shift ([2]; NO complex, pH 5.5–7.5 range): 34 mV/pH unit; Em ([4]; pH 5.5, 27 °C ref 20): −318±1 mV vs. SHE; Em ([4]; pH 6.5, 27 °C ref 20): −327±6 mV vs. SHE; Em ([4]; pH 7.5, 27 °C ref 20): −325±3 mV vs. SHE; Em,NO ([5]; pH 5.5, 27 °C ref 20): 48±1 mV vs. SHE; Em,NO ([5]; pH 6.5, 27 °C ref 20): 10±1 mV vs. SHE; Em,NO ([5]; pH 7.5, 27 °C ref 20): −20±1 mV vs. SHE
NP2-D1A,D89A: site-directed mutant of NP2-D1A, D89 replaced by Ala	34±3 mV	−284±3 mV vs. SHE	5±4 mV	−320±3 mV vs. SHE	33±3 mV	3 mV and 3±2 mV		37 mV and 37±2 mV	17±2 mV vs. SHE	23±7 mV	−304±4 mV vs. SHE	9±2 mV	19±1 mV vs. SHE	
NP2-D1A,D36A: site-directed mutant of NP2-D1A, D36 replaced by Ala	25±4 mV	−293±3 mV vs. SHE	18±5 mV	−307±4 mV vs. SHE	39±5 mV	−12±4 mV	36±4 mV vs. SHE	28±3 mV	8±2 mV vs. SHE	11±7 mV	−315±4 mV vs. SHE	20±2 mV	30±2 mV vs. SHE	
NP2-D1A,E100A: site-directed mutant of NP2-D1A, E100 replaced by Ala	6±6 mV	−312±6 mV vs. SHE	−32±6 mV	−357±5 mV vs. SHE	24±3 mV	−5±2 mV	43±2 mV vs. SHE	19±2 mV	0±1 mV vs. SHE	17±7 mV	−310±3 mV vs. SHE	−5±2 mV	5±1 mV vs. SHE	larger histamine binding constant than standard [6]: 0.7 log units
NP2-D1A,D29A: site-directed mutant of NP2-D1A, D29 replaced by Ala	−17±3 mV	−334±3 mV vs. SHE	12±3 mV	−313±1 mV vs. SHE	50±3 mV	−28±2 mV	20±1 mV vs. SHE	22±2 mV	2±1 mV vs. SHE	19±6 mV	−308±3 mV vs. SHE	26±2 mV	36±1 mV vs. SHE	binding constant of imidazole larger than that of histamine ([3]; pH 7.5): 1.3 log units
NP2–M0D1: recombinant wild-type nitrophorin 2 expressed with the N-terminal methionine present														NO formation constant Kf, Fe(III) form [7]: 2e+08 M⁻¹; Kd ([7]; read-out: NO dissociation constant Kd, Fe(III) form): 5 nM; Kd ([8]; pH 5.5 ref 19): 1 nM; Kd ([8]; pH 7.5 ref 19): 20 nM
NP2-D1A,E53Q: site-directed mutant of NP2-D1A, buried E53 replaced by Gln			10±4 mV	−316±3 mV vs. SHE	64±4 mV	40±3 mV	88±3 mV vs. SHE	104 mV and 104±3 mV	84±2 mV vs. SHE			95±2 mV	105±1 mV vs. SHE	
NP2-D1A,D99A: site-directed mutant of NP2-D1A, D99 replaced by Ala	14±4 mV	−304±4 mV vs. SHE	−12±5 mV	−337±4 mV vs. SHE	21±2 mV	−10±2 mV	38±1 mV vs. SHE	11±2 mV	−9±1 mV vs. SHE	13±6 mV	−314±1 mV vs. SHE	−1±3 mV	9±2 mV vs. SHE	
c1c[nH]cn1 [imidazole, imidazole (ImH)]														Kd (NP1-E55Q): 200 nM
